Published values of several laboratories.
Each line is one published result; the experiments were not run side by side.
Target: Tyrosine-protein kinase Yes (YES1, Homo sapiens, UniProt P07947)

Structure (SMILES) | assay | setting | measurement | result
CC(=O)c1c(NS(C)(=O)=O)c2cc(-c3ccc(Cl)cc3)c(-c3ccc(Cl)cc3Cl)nc2n(C)c1=O | cell-free assay, competition with immobilised ligand | 1 µM | remaining binding | 96%
COc1cc(Nc2cnc(C#N)c(O[C@H](C)CN(C)C)n2)ncc1-c1cnn(C)c1 | enzyme activity, inhibitor, radiometric | 10 µM | remaining activity | 39%
COc1cc2ncnc(Nc3ccc(Oc4ccccc4)c(C)c3C)c2cc1OC | enzyme activity, inhibitor | 1 µM | inhibition | 88%
O=C(Nc1cnn(-c2csc(C(=O)NC3COC3)c2)c1)Nc1ccccc1Cl | enzyme activity, inhibitor | 5 µM | remaining activity | 96.5%
COc1cccc2c(NCc3ccccc3)nc(-n3c(N)nc4ccccc43)nc12 | target engagement in cells, inhibitor, chemoproteomics | 20 mM | inhibition | -2.4%
COc1cc(Cl)c(C(=O)N[C@@H](CN[C@H]2CC[C@@H](N)CC2)Cc2ccc(C#N)cc2)cc1-c1ccc(CN[C@H](C)c2ccc(C)cc2)o1 | enzyme activity, inhibitor | 1 µM | remaining activity | 62%
CCC(=O)N[C@H]1CC[C@@H](C(=O)N(C)c2ccc(-c3nc4ccccc4o3)cc2)C1 | cell-free assay, competition with immobilised ligand | 1 µM | remaining binding | 82%
FC(F)(F)Oc1cccc(-c2cnc3ccc(-c4ccncc4)nn23)c1 | enzyme activity, inhibitor, radiometric | 5 µM | activity vs control | 77%
CCCOc1ccc(OC)c(F)c1C(=O)c1ccc(C(=O)N[C@@H]2CNC[C@H]2NC(=O)c2ccc3[nH]ncc3c2)cc1 | enzyme activity, inhibitor | 10 µM | remaining activity | 41%
CO[C@@H](C)c1c(Nc2ccc([C@H](N(C)C(=O)C3CCS(=O)(=O)CC3)C(F)(F)F)cc2)cnc2cc(Cl)nn12 | cell-free assay, competition with immobilised ligand | 1 µM | remaining binding | 99%
Cn1c(=O)n(-c2ccc(C(C)(C)C#N)cc2)c2c3cc(-c4cnc5ccccc5c4)ccc3ncc21 | enzyme activity, inhibitor | 10 µM | remaining activity | 69%
CC/C(=N\NC(=O)NCc1cccc(O)c1)c1ccc(O)c(C)c1O | enzyme activity, inhibitor | 0.1 µM | inhibition | 4.5%
Nc1ncnc2occ(-c3ccc(NC(=O)Nc4cc(C(F)(F)F)ccc4F)cc3)c12 | cell-free assay | 20 µM | remaining signal | 2.9%
C[C@@H]1CN(c2cc(-c3n[nH]c4ccc(OC5(C)CC5)cc34)ncn2)C[C@H](C)O1 | cell-free assay, competition with immobilised ligand | 0.1 µM | remaining binding | 80%
Cc1cc(NC(=O)c2cccc3cc(-c4cccc5[nH]nc(N)c45)ccc23)ccc1F | enzyme activity, inhibitor | 0.1 µM | activity vs control | 108%
CN1CC(Oc2cnc(C#N)cc2-c2ccn3nc(NC(=O)C4CC4)cc3c2)C1 | enzyme activity, inhibitor | 1 µM | inhibition | 86%

Structure (SMILES) | assay | setting | measurement | result
Oc1cccc(-c2nc(N3CCOCC3)c3oc4ncccc4c3n2)c1 | enzyme activity, inhibitor | 10 µM | remaining activity | 92%
CC(C)(C)c1nc(-c2cccc(NS(=O)(=O)c3c(F)cccc3F)c2F)c(-c2ccnc(N)n2)s1 | enzyme activity, inhibitor, radiometric | 1 µM | remaining activity | 105%
Cc1ccc(C(=O)Nc2ccc(CN3CCN(C)CC3)c(C(F)(F)F)c2)cc1C#Cc1cnc2cccnn12 | enzyme activity | 23.5 nM | remaining activity | 34%
O=C1Nc2ccc(Cl)cc2C1=Cc1cc(Cl)c(O)c(Cl)c1 | cell-free assay | 0.5 µM | remaining signal | 78.3%
O=C(O)[C@@H]1[C@@H](Cn2nnc3ccccc3c2=O)CC[C@H]1C(=O)c1ccc(OCCC2CCOCC2)cc1 | cell-free assay, competition with immobilised ligand | 1 µM | remaining binding | 100%
CCOc1cc(-c2nncn2C)ccc1Nc1ncc2cc(C)nc(NCC(C)(C)C)c2n1 | enzyme activity, inhibitor, FRET | 1 µM | inhibition | 22%
O=c1cc(-c2cccc3c2Sc2ccccc2S3)oc(N2CCOCC2)c1 | enzyme activity, inhibitor | 0.5 µM | remaining activity | 89.4%
COCCOc1nc(-c2ccc(Cl)nc2)nc2c1CN(C(=O)c1ncn3ccccc13)CC2 | cell-free assay, competition with immobilised ligand | 0.1 µM | remaining binding | 100%
C=CC(=O)Nc1cc(Nc2nccc(Nc3cc(Cl)c(F)cc3C(C)(C)O)n2)c(OC)cc1N1CC[C@@H](N(C)C)C1 | enzyme activity, inhibitor | 1 µM | inhibition | 51%
CC(C)(O)[C@H]1CC[C@H](Nc2ccc3ncc(-c4cccc(C(F)(F)F)c4)n3n2)CC1 | enzyme activity, inhibitor | 1 µM | remaining activity | 18.1%
CCCCNc1ncc2c(-c3ccc(F)cc3)nn(C[C@H]3CC[C@H](N)CC3)c2n1 | target engagement in cells, inhibitor, chemoproteomics | 20 mM | inhibition | 92.8%
O=C(N1CCS(=O)(=O)CC1)N1C[C@H](c2ccc(OC(F)(F)F)cc2)C[C@H](c2nc(C3CC3)no2)C1 | cell-free assay, competition with immobilised ligand | 1 µM | remaining binding | 96%
Nc1nc(Nc2ccccc2)sc1C(=O)c1c(F)cccc1F | enzyme activity, inhibitor | 10 µM | remaining activity | 26%
CCCCN(CCCC)C(=O)CN1C[C@H](c2cc(OC)c3c(c2)OCO3)[C@@H](C(=O)O)[C@@H]1CC(C)(C)CCC | cell-free assay, competition with immobilised ligand | 1 µM | remaining binding | 100%
O=C1NC(=O)c2cc(Nc3ccc(F)cc3)c(Nc3ccc(F)cc3)cc21 | cell-free assay | 0.5 µM | remaining signal | 86.6%
